Source: PubChem (several laboratories)
Efa HMGR inh: inhibitors of E. faecalis class II HMGR, primary screen, biochemical, Enterococcus faecalis | HMG-CoA reductase (Enterococcus faecalis, mvaE) | AID 1066, 2008 | purified E. faecalis HMGR, NADPH absorbance 340 nm kinetic | inhibition, % at 10 µM | 190,000 tested, 0.41% active;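 active = inhibition above a set limit, the median over all tested compounds plus 3 SD, cut at about 9.5% in these data; inconclusive = no clear call, values can overlap the other calls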;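 note: enzyme runs in reverse so mevalonate oxidation gives rising NADPH absorbance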
EP2 modulator: EP2 receptor modulators, cAMP readout, primary screen, cell-based, HTRF cAMP, PGE2 stimulation; Prostaglandin E2 receptor EP2 subtype (Homo sapiens), P43116; induction, % at 25 µM; 260,000 tested, 0.83% active; EP2-expressing cells, cAMP HTRF FRET, PGE2 co-stimulation;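 active = compounds whose cAMP rise, as percent of the full-agonist control response, exceeds 60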;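 note: rat C6 glioma line stably carrying human EP2 under a CMV promoter; the protocol text gives 20 µM as final concentration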
Target sequence (P43116 whole entry, looked up): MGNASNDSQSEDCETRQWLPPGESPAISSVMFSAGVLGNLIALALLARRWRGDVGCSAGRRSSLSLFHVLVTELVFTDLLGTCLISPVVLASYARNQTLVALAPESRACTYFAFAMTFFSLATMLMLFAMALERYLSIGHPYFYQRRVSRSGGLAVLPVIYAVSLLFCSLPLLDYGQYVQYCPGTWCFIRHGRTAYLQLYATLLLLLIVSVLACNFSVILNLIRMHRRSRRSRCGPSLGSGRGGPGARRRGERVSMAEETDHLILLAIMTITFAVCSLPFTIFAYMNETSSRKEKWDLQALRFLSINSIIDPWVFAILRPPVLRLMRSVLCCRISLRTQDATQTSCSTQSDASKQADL
b-catenin transl: modulators of beta-catenin nuclear translocation, primary screen, imaging, HeLa cells, immunofluorescence, high-content; nuclear translocation activity, % at 5 µM; 190,000 tested, 0.3% active;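 active = nuclear translocation activity above 50% at 5 µM, with a well cell count of 50 or more; inconclusive = wells under 50 cells across six images, flagged as toxic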;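 note: per-cell ratio of nuclear to cytoplasmic median beta-catenin stain intensity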
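Signal – beta-catenin immunofluorescence imaging with DAPI · Test system – human HeLa cell line · Dosing – 5 µM primary single dose, 0.1% DMSO, 0.02–20 µM confirmation series · Measure – % activation, nuclear-to-cytoplasmic median beta-catenin signal ratio per cell · Incubation – 24 h compound exposure at 37°C, 5% CO2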
Tb hexokinase: Trypanosoma brucei hexokinase 1 inhibitors, primary screen, biochemical, G6PDH-coupled NADH absorbance, MLSCN library; recombinant TbHK1, G6PDH-coupled NADH A340; 220,000 tested, 0.11% active; inhibition, % at 10 µM; AID 1430, 2008; hexokinase 1 [Trypanosoma brucei];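 active = inhibition of 50% or more in the single-dose primary screen; inactive = inhibition below 50%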
EP2 antag: human EP2 receptor antagonists, primary screen, TR-FRET cAMP, C6 glioma cells | 260,000 tested, 0.52% active | inhibition, % at 25 µM | C6 glioma cells expressing human EP2; cells stimulated with saturating PGE2 | AID 1422, 2008;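 active = percent inhibition above 40 after rounding to a whole number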;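 note: rat C6 glioma host cells with rolipram phosphodiesterase inhibitor present; the protocol text gives 20 µM as final concentration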
MT stabilizer: microtubule stabilizers in HeLa cells, primary screen, imaging, high-content imaging | HeLa tubulin immunostaining HCS, 24 h; share of cells brighter than vehicle mean+2SD | % tubulin-high responders, % at 10 µM | 200,000 tested, 0.83% active | AID 2205, 2009;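 active = plate Z-score above 3 for both tubulin-high and condensed-nucleus cell shares, with cell loss under 80%, at 10 µM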;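 note: anti alpha tubulin signal scored within the nucleus-defined area of each cell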
EP2 cAMP induct: cAMP induction in EP2, EP4, beta2-AR and parental cells, confirmation, counter-screen for EP2 modulator project, cell-based, five parallel assays, C6 glioma, HEK293 | shares compounds with EP2 modulator | cAMP HTRF induction; plus low (about EC15) PGE2 agonist | calls only at 20 µM (by protocol) | 1,300 tested, 47% active | AID 1080, 2008;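 active = cAMP induction above 50% in the main assay while under 30% in all four parallel counter assays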;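 note: rat C6 glioma cells stably expressing human EP2 receptor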
Numbers stand for hits; – = inactive; ? = inconclusive; · = no result shown; + = active, no number; ! = a repeat was not active. Sampled rows, rich in hits. Any-hit rate of the full collection: about 2.4%.

SMILES | Efa HMGR inh | EP2 modulator | b-catenin transl | Tb hexokinase | EP2 antag | MT stabilizer | EP2 cAMP induct
COc1ccc(C(=O)N2N=C(c3ccccc3)CC2(O)C(F)(F)F)cc1 (stereo not given) | – | 83 | – | – | – | – | +
S=c1nc[nH]c2c1[nH]c1ccccc12 | – | 83 | – | – | – | – | –
CC1CCCC(C)N1C(=O)CSc1nnc(-c2ccc(S(=O)(=O)N3CCOCC3)cc2)n1C (stereo not given) | · | – | · | · | – | · | ·
COc1cc(OC)c(C2C(C#N)=C(N)Oc3n[nH]c(-c4cc(C)sc4C)c32)cc1OC (stereo not given) | · | – | · | · | – | · | ·
CC(=O)c1sc2nc(-c3ccc(C)cc3)c3c(c2c1N)CCCC3 | – | 72 | – | – | – | – | +
CC(C)(C)C1CCC(=NNc2ccc(S(N)(=O)=O)cc2[N+](=O)[O-])CC1 (stereo not given) | – | 68 | – | – | – | – | +
CCOC(=O)c1ccccc1NC(=O)CSc1ncc(C(=O)OCC)c(N)n1 | – | 65.5! | – | – | – | – | –
CSc1nc(-c2ccc(Cl)cc2)nn1S(=O)(=O)c1ccccc1 | – | 85 | – | – | – | – | +
O=c1c(O)c(-c2ccccc2)oc2ccc3occc3c12 | · | 74 | · | · | – | · | +
CC(C)(C)OC(=O)N[C@@H](Cc1ccccc1)C(=O)N1CCC(C(=O)O)CC1 | – | – | – | – | – | – | ·
O=C(O)c1cccc(-c2ccc(/C=N/Nc3ccc([N+](=O)[O-])cc3)o2)c1 | · | – | – | – | – | · | ·
CN(c1ccccc1)S(=O)(=O)c1ccc(Cl)c(C(=O)Nc2nc3ccccc3[nH]2)c1 | – | – | – | – | – | – | ·
Fc1ccc(-c2cc(-c3ccccc3)nc(-n3cccn3)n2)cc1 | – | – | – | – | – | – | +
O=C(C1CCCC1)N1CCC[C@H]1Cn1nc(-c2cccs2)ccc1=O | · | – | · | · | · | · | ·
COCC(=O)N(C)c1nnc(-c2cnc(C)cn2)s1 | – | 71 | – | – | – | – | –
COc1cccc(C(O)CN2CCC3(CC2)CC(O)c2ccc4ccccc4c2O3)c1 (stereo not given) | · | – | · | · | – | · | ·
COc1cccc(CN(Cc2ccncc2)C2CC(C)(C)NC(C)(C)C2)c1 | · | – | · | · | – | · | ·
CCOc1cccc(CNc2ccc(O)cc2)c1OCc1ccccc1Cl | – | 84 | – | – | – | – | +
Cc1nc2cccnc2n1C1CCN(CC(=O)N2CCOCC2)CC1 | · | – | · | · | · | · | ·
O=S(=O)(c1ccc(F)c(Cl)c1)N1CCCC1 | – | 68.1 | – | – | – | – | –
O=C1Nc2ccccc2S/C1=C/c1cccs1 | · | – | – | – | – | · | ·
CCN(CC)C(=O)N1CCCC(c2nc(C)ncc2-c2ccncc2)C1 (stereo not given) | · | – | · | · | · | · | ·
CC(C)=CCc1c2c(c3occ(-c4ccc(O)cc4)c(=O)c3c1O)C=CC(C)(C)O2 | – | – | – | – | – | – | ·
Cn1c(SCC#N)nnc1-c1ccc(Br)cc1 | · | – | · | · | – | · | ·
CCOP(=O)(c1ccccc1)c1nc(-c2ccccc2Cl)oc1N1CCCCC1 (stereo not given) | – | 71 | ? | – | – | – | +
SMILES | Efa HMGR inh | EP2 modulator | b-catenin transl | Tb hexokinase | EP2 antag | MT stabilizer | EP2 cAMP induct
CC(C)(C)c1ccc(N/N=C(\C#N)S(=O)(=O)C(C)(C)C)cc1 | – | – | – | – | – | – | ·
CN(C)CCCNC(=S)N(Cc1cc2cc3c(cc2[nH]c1=O)OCO3)C1CCCCC1 | · | – | · | · | – | · | ·
COc1cc(-c2nc(-c3cccc(C(F)(F)F)c3)no2)cc(OC)c1OC | – | 72 | – | – | – | – | +
CCOc1nc(-c2ccccc2O)nc2ccccc12 | – | 81 | – | – | – | – | +
CCCc1cc(Nc2cccc(C)c2)n2ncnc2n1 | · | – | · | · | – | · | ·
Fc1cccc(CSc2ncnc3c2oc2ccccc23)c1 | – | 80.0 | – | – | – | – | –
COc1ccc2nc(NCCO)[nH]c2c1 | – | – | – | – | – | – | ·
COc1ccc(-n2c(-c3ccccc3)nnc2-c2ccc(Cl)cc2)cc1 | – | 69.1 | – | – | – | – | +
COc1cccc(/C=N/c2oc(-c3ccccc3)cc2C#N)c1O | – | 78 | – | – | – | – | –
COc1ccc(-c2ccnc(-c3ccncc3)n2)cc1 | · | – | – | – | – | · | ·
O=C(N/N=C/c1c[nH]c2ccccc12)c1ccc2c(c1)OCCO2 | · | – | – | – | – | · | ·
O=c1c2cn[nH]c2nc(SCc2ccccc2F)n1-c1ccc(Br)cc1 | – | 83 | – | – | – | – | +
CC(C)COP(=O)(OCC(C)C)C(Nc1ccccc1)c1ccc(F)cc1 (stereo not given) | – | – | – | – | – | – | ·
CC(C)CNC(=O)C(=O)NNC(=O)c1ccco1 | – | – | – | – | – | – | –
O=C(CSc1ncnc2c1oc1ccccc12)Nc1cccc(F)c1 | – | 67.4 | – | – | – | – | –
COc1ccc(O)c(C(=O)c2cnn(-c3ccccn3)c2)c1 | – | – | – | – | – | – | ·
COc1ccccc1Cn1c(NCCO)nc2c1c(=O)n(C)c(=O)n2C | · | – | · | · | – | · | ·
N#CC(=NCCO)C1=C(O)c2ccccc2C1=O | · | – | · | · | – | · | ·
CCOc1ccc(-c2nnn(CC(=O)Nc3cc(OC)ccc3OC)n2)cc1OCC | – | – | – | – | – | – | ·
CCn1c2ccccc2c2cc(NC(=O)c3ccc(C)c([N+](=O)[O-])c3)ccc21 | – | – | – | – | – | – | ·
CCN(CC)c1nc2c(c(=O)[nH]c(=O)n2C)n1Cc1ccc(C)cc1 | · | – | · | · | – | · | ·
Cn1cnc2c(N3CCCCC3)nccc21 | – | – | – | – | – | – | ·
CNc1oc(-c2ccc(Cl)cc2)nc1P(=O)(c1ccccc1)c1ccccc1 | – | 68 | – | – | – | – | +
COc1ccc(/C=N/N(C(C)=O)c2nc(-c3ccc(C)cc3)cs2)cc1 | – | – | · | – | – | – | ·
CC(=C\c1ccccc1)/C=C1/SC(=S)N(C(C(=O)O)C(C)C)C1=O (stereo not given) | – | – | – | – | – | – | +
O=C(O)CCCN1C(=O)/C(=C\c2ccco2)SC1=S | 12 | 74 | – | – | – | – | +
COCCCN1C(=O)C(O)=C(C(C)=O)C1c1ccc(O)cc1 (stereo not given) | · | – | · | · | – | · | ·
